Consider six compounds from ChEMBL document CHEMBL1143854 (Antimicrob Agents Chemother, 2007).

Activity calls are given as the source filed them. The calls are words filed in the database; no cut-off is given here.

Type in all cases: functional, organism-based
Assay [1] relates to Plasmodium falciparum. The assay can be described thus: Reduction of [3H]dihydroartemisinin uptake in chloroquine-sensitive Plasmodium falciparum 3D7 infected erythrocytes after 90 min. The method, boiled down:
(§1)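 Trophozoite-stage parasitized erythrocytes (5% parasitemia, 1.5% hematocrit) added to microtubes holding unlabeled antimalarial plus radiolabeled drug ([3H]DHA 1.4 Ci/mmol or [3H]CQ 50.4 Ci/mmol); 37°C, 90 min. Cells spun through silicon oil, radioactivity by liquid scintillation. Uptake as percent of control parasitized erythrocytes after subtracting uninfected-erythrocyte uptake; at least two experiments, each in triplicate.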

The test system of assay [2] is Plasmodium falciparum. In words: Reduction of [3H]dihydroartemisinin uptake in chloroquine-sensitive Plasmodium falciparum FC27 infected erythrocytes after 90 min. In short, it runs like this: as §1
Assay [3] relates to Plasmodium falciparum. The assay can be described thus: Reduction of [3H]dihydroartemisinin uptake in chloroquine-resistant Plasmodium falciparum RSA11 infected erythrocytes after 90 min. The method, boiled down: (§2)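 [3H]dihydroartemisinin (1.4 Ci/mmol) uptake into trophozoite-infected erythrocytes (5% parasitemia, 1.5% hematocrit), with unlabeled antimalarial added at the start, 90 min at 37°C. Cells spun through silicone oil, radioactivity counted by liquid scintillation. Uptake given as percent of untreated infected-cell control after subtracting uptake in uninfected erythrocytes. At least two experiments, each in triplicate.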

Assay [4] relates to Plasmodium falciparum. The assay can be described thus: Reduction of [3H]chloroquine uptake in chloroquine-sensitive Plasmodium falciparum FC27 infected erythrocytes after 90 min. In short, it runs like this: as §1
Assay [5] concerns Plasmodium falciparum. The assay can be described thus: Reduction of [3H]chloroquine uptake in chloroquine-sensitive Plasmodium falciparum 3D7 infected erythrocytes after 90 min. In short, it runs like this: as §1
In assay [6] the test system is Plasmodium falciparum. The assay can be described thus: Reduction of [3H]chloroquine uptake in chloroquine-resistant Plasmodium falciparum RSA11 infected erythrocytes after 90 min. The method, boiled down: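 [3H]chloroquine (50.4 Ci/mmol) uptake into trophozoite-infected erythrocytes (5% parasitemia, 1.5% hematocrit), with unlabeled antimalarial added at the start, 90 min at 37°C. Cells spun through silicone oil, radioactivity counted by liquid scintillation. Uptake given as percent of untreated infected-cell control after subtracting uptake in uninfected erythrocytes. At least two experiments, each in triplicate.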

Assay [7] relates to Plasmodium falciparum. The assay can be described thus: Reduction of [3H]dihydroartemisinin uptake in chloroquine-resistant Plasmodium falciparum K1 infected erythrocytes after 90 min. In short, it runs like this: as §2
The subject of assay [8] is Plasmodium falciparum. The assay can be described thus: Antimalarial activity against chloroquine-sensitive Plasmodium falciparum FC27.
Assay [9] has as its system Plasmodium falciparum. The assay can be described thus: Antimalarial activity against chloroquine-sensitive Plasmodium falciparum 106/1.
The test system of assay [10] is Plasmodium falciparum. The assay can be described thus: Antimalarial activity against chloroquine-sensitive Plasmodium falciparum T996.
For assay [11], the system named is Plasmodium falciparum. The assay can be described thus: Antimalarial activity against chloroquine-resistant Plasmodium falciparum 34-1/E.
Assay [12] has as its system Plasmodium falciparum. In words: Antimalarial activity against chloroquine-sensitive Plasmodium falciparum 3D7.
Assay [13] concerns Plasmodium falciparum. The assay can be described thus: Antimalarial activity against chloroquine-resistant Plasmodium falciparum 7G8-mdr7G8.
Assay [14] has as its system Plasmodium falciparum. The assay can be described thus: Antimalarial activity against chloroquine-resistant Plasmodium falciparum RSA11.
In assay [15] the test system is Plasmodium falciparum. In words: Antimalarial activity against chloroquine-resistant Plasmodium falciparum K1.

As for `CCN(CC)CCCC(C)Nc1ccnc2cc(Cl)ccc12` (configuration not stated), the outcome in the assay with Plasmodium falciparum [1], with Plasmodium falciparum [2], in the assay on Plasmodium falciparum [3], in the assay on Plasmodium falciparum [4], in the assay on Plasmodium falciparum [5] and with Plasmodium falciparum [6] was Active. Moreover, the outcome with Plasmodium falciparum [6] (K1) and in the assay with Plasmodium falciparum [7] was Active.

Regarding `CO[C@H]1O[C@@H]2O[C@@]3(C)CC[C@H]4[C@H](C)CC[C@@H]([C@H]1C)[C@@]24OO3`, the outcome with Plasmodium falciparum [1], in the assay with Plasmodium falciparum [2], in the assay with Plasmodium falciparum [3], in the assay with Plasmodium falciparum [4], in the assay on Plasmodium falciparum [5] and in the assay with Plasmodium falciparum [6] was Active. Further, the result in the assay on Plasmodium falciparum [6] (K1) and with Plasmodium falciparum [7] was Active.

As to `Clc1ccc2c(N3CCN(CCCN4CCN(c5ccnc6cc(Cl)ccc56)CC4)CC3)ccnc2c1` [PIPERAQUINE], the outcome with Plasmodium falciparum [1], in the assay with Plasmodium falciparum [2], with Plasmodium falciparum [3], in the assay on Plasmodium falciparum [4], in the assay on Plasmodium falciparum [5] and with Plasmodium falciparum [6] was Active. Besides, the result in the assay on Plasmodium falciparum [6] (K1) and with Plasmodium falciparum [7] was Active. Further, the IC50 came out at 29.6 nM with Plasmodium falciparum [8]; 22.2 nM in the assay on Plasmodium falciparum [9]; 19.9 nM in the assay on Plasmodium falciparum [10]; 16.4 nM in the assay on Plasmodium falciparum [11]; 36.9 nM with Plasmodium falciparum [12].

For `OC(c1cc(C(F)(F)F)nc2c(C(F)(F)F)cccc12)C1CCCCN1` (configuration not stated), the outcome with Plasmodium falciparum [1], with Plasmodium falciparum [2], with Plasmodium falciparum [3], in the assay on Plasmodium falciparum [4], in the assay with Plasmodium falciparum [5] and in the assay on Plasmodium falciparum [6] was Active. Further, the result in the assay with Plasmodium falciparum [6] (K1) and with Plasmodium falciparum [7] was Active.

Consider `CCN(CC)Cc1cc(Nc2ccnc3cc(Cl)ccc23)ccc1O`, for which the outcome in the assay on Plasmodium falciparum [1], in the assay with Plasmodium falciparum [2], in the assay on Plasmodium falciparum [3] and with Plasmodium falciparum [7] was Active. Moreover, the concentration for half-maximal inhibition (IC50) in the assay on Plasmodium falciparum [8] stood at 6.68 nM; in the assay with Plasmodium falciparum [13], 32.7 nM; with Plasmodium falciparum [14], 26.7 nM; in the assay on Plasmodium falciparum [9], 17.5 nM; in the assay with Plasmodium falciparum [10], 14.8 nM; with Plasmodium falciparum [11], 17.2 nM. Also, the IC50 in the assay on Plasmodium falciparum [12] was found to be 18.4 nM; in the assay with Plasmodium falciparum [15] it was 22.4 nM.

Regarding `C[C@H]1[C@@H](O)O[C@@H]2O[C@@]3(C)CC[C@H]4[C@H](C)CC[C@@H]1[C@@]24OO3`, the outcome with Plasmodium falciparum [1], with Plasmodium falciparum [2], with Plasmodium falciparum [3], in the assay on Plasmodium falciparum [4], with Plasmodium falciparum [5] and with Plasmodium falciparum [6] was Active. Also, the result with Plasmodium falciparum [6] (K1) and in the assay on Plasmodium falciparum [7] was Active.
